According to ChEMBL document CHEMBL4219134, “Xanthone derivatives as phosphoglycerate mutase 1 inhibitors: Design, synthesis, and biological evaluation” (Bioorg Med Chem, 2018):
Blank lines part the entries; values can stand above or below the molecule they belong to.

What was measured:
[1] = target: T1, Phosphoglycerate mutase 1 (Homo sapiens, UniProt P18669); assay: Inhibition of recombinant PGAM1 (unknown origin) using 3-PG as substrate preincubated for 2 mins followed by substrate addition
How it was run: (§1)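 Recombinant PGAM1 plus compound (DMSO) in 50 mM Tris pH 8.0, preincubated 2 min at room temperature. Started with 3PG (200 mM stock); NADH oxidation read as OD340 decrease. IC50 from triplicates, mean ± sd.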
Target sequence in this assay (P18669 whole entry): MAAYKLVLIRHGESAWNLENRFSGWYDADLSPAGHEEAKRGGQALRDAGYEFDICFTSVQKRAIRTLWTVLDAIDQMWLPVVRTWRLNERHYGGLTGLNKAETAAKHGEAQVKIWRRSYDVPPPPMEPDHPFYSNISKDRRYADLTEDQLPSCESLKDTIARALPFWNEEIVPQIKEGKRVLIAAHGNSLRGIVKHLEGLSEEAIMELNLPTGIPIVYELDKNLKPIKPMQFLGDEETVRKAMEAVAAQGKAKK

PANC-1 = assay: Antiproliferative activity against human PANC1 cells after 72 hrs by MTT assay; assay type: functional, cell-based; conditions: PANC-1, 72 h
How it was run: (§2)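 MTT assay: 2 × 10^3 cells per well, cultured 24 h at 37 °C. Compound then added for 72 h at 37 °C, followed by 0.5 mg mL-1 MTT for 4 h. Formazan dissolved in DMSO and absorbance read at 570 nm. IC50 from triplicate experiments, mean ± sd.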

NCI-H1299 = assay: Antiproliferative activity against human H1299 cells after 72 hrs by MTT assay; assay type: functional, cell-based; conditions: NCI-H1299, 72 h; how it was run: as §2
Homo sapiens [2] = organism: Homo sapiens; assay: Inhibition of pyruvate kinase (unknown origin) at 5 uM using 2-PG relative to control
How it was run: (§3)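 PGAM1 omitted to test the downstream coupling enzymes. Compound (0.5 mM stock) preincubated 2 min at room temperature in 50 mM Tris pH 8.0. OD340 decrease read; inhibition ratio at 5 µM.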

Homo sapiens [3] = organism: Homo sapiens; assay: Inhibition of enolase (unknown origin) at 5 uM using 2-PG relative to control; how it was run: as §3
MCF7 = assay: Antiproliferative activity against human MCF7 cells after 72 hrs by MTT assay; assay type: functional, cell-based; conditions: MCF7, 72 h; how it was run: as §2
[4] = target: L-lactate dehydrogenase (Homo sapiens) (UniProt V9HWB9); assay: Inhibition of LDH (unknown origin) at 5 uM using 2-PG relative to control; how it was run: as §3
[5] = target: T1, Phosphoglycerate mutase 1; assay: Inhibition of recombinant PGAM1 (unknown origin) at 20 uM using 3-PG as substrate preincubated for 2 mins followed by substrate addition relative to control
How it was run: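 Same coupled PGAM1 assay: recombinant enzyme preincubated 2 min at room temperature with compound in 50 mM Tris pH 8.0. Enolase/PK/LDH mix with ADP, MgCl2, KCl and NADH added, then 3PG (200 mM stock) to start. OD340 decrease measured; inhibition ratio recorded at 20 µM.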
Target sequence in this assay (P18669 2-254 limits assumed): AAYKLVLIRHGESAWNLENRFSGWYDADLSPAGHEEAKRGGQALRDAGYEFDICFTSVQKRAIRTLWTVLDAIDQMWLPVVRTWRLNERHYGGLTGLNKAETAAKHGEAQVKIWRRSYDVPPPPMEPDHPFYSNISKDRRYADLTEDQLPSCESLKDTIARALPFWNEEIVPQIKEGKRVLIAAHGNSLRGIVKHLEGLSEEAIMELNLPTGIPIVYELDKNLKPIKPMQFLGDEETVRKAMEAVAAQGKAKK

[6] = target: T1, Phosphoglycerate mutase 1; assay: Inhibition of PGAM1 (unknown origin); how it was run: as §1
Target sequence in this assay (P18669 whole entry): as the sequence (P18669 whole entry) above

[7] = target: T1, Phosphoglycerate mutase 1; assay: Binding affinity to PGAM1 (unknown origin) assessed as change in melting temperature by SYPRO Orange-dye based fluorescence thermal shift assay
How it was run: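 PGAM1 protein at 200 µg/ml with compound at 12.5 to 50 µM in 20 mM Tris-HCl, 100 mM NaCl, pH 7.4. Melting monitored by SYPRO orange fluorescence at 610 nm; Tm shift recorded.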
Target sequence in this assay (P18669 2-254 limits assumed): as the sequence (P18669 2-254 limits assumed) above

Compound: COc1c(NS(=O)(=O)c2ccc(Br)cc2)cc2oc3cccc(OC)c3c(=O)c2c1O
IC50 [1]: > 20 µM | inhibition [5]: < 10%

Compound: COc1c(NS(=O)(=O)c2ccc(I)cc2)cc2oc3cccc(OC)c3c(=O)c2c1O
IC50 [1]: > 20 µM | inhibition [5]: < 10%

Compound: COc1c(NS(=O)(=O)c2ccccc2)cc2oc3cccc(OC)c3c(=O)c2c1O
IC50 [1]: > 20 µM | inhibition [5]: < 10%

Compound: COc1c(NS(=O)(=O)c2ccc(F)cc2)cc2oc3cccc(OC)c3c(=O)c2c1O
IC50 [1]: > 20 µM | inhibition [5]: < 10%

Compound: COc1c(NS(=O)(=O)c2ccc(C3CCCCC3)cc2)cc2oc3cccc(OC)c3c(=O)c2c1O
IC50 [1]: > 20 µM | inhibition [5]: < 10%

Compound: COc1c(NS(=O)(=O)c2ccc(N3CCCCC3)cc2)cc2oc3cccc(OC)c3c(=O)c2c1O
IC50 [1]: > 20 µM | inhibition [5]: < 10%

Compound: COc1c(NS(=O)(=O)c2cccc3ccccc23)cc2oc3cccc(OC)c3c(=O)c2c1O
IC50 [1]: > 20 µM | inhibition [5]: < 10%

Compound: COc1c(NS(=O)(=O)c2ccc(-c3ccccc3)cc2)cc2oc3cccc(OC)c3c(=O)c2c1O
IC50 [1]: > 20 µM | inhibition [5]: < 10%

Compound: Cc1ccc(S(=O)(=O)Nc2cc3oc4cccc(O)c4c(=O)c3c(O)c2O)cc1
IC50 [1]: 7.2 µM | IC50 (PANC-1): 20.7 µM | IC50 (NCI-H1299): 13.2 µM | inhibition (Homo sapiens [2]): 2% | inhibition (Homo sapiens [3]): 2% | IC50 (MCF7): 44.9 µM | inhibition [4]: 2%

Compound: COc1c(NS(=O)(=O)c2ccc(C(F)(F)F)cc2)cc2oc3cccc(OC)c3c(=O)c2c1O
IC50 [1]: > 20 µM | inhibition [5]: < 10%

Compound: COc1c(NS(=O)(=O)c2cccc(OC(F)(F)F)c2)cc2oc3cccc(OC)c3c(=O)c2c1O
IC50 [1]: > 20 µM | inhibition [5]: < 10%

Compound: COc1c(NS(=O)(=O)c2ccc(C(C)(C)C)cc2)cc2oc3cccc(OC)c3c(=O)c2c1O
IC50 [1]: > 20 µM | inhibition [5]: < 10%

Compound: COc1c(NS(=O)(=O)c2ccc3ccccc3c2)cc2oc3cccc(OC)c3c(=O)c2c1O
IC50 [1]: > 20 µM | inhibition [5]: < 10%

Compound: COc1c(NS(=O)(=O)c2ccc(C)cc2)cc2oc3cccc(OC)c3c(=O)c2c1O
IC50 [1]: > 20 µM | inhibition [5]: < 10%

Compound: COc1c(NS(=O)(=O)c2ccc(C#N)cc2)cc2oc3cccc(OC)c3c(=O)c2c1O
IC50 [1]: > 20 µM | inhibition [5]: < 10%

Compound: COc1c(NS(=O)(=O)c2cc(C(F)(F)F)ccc2C(F)(F)F)cc2oc3cccc(OC)c3c(=O)c2c1O
IC50 [1]: > 20 µM | inhibition [5]: < 10%

Compound: O=C1c2ccccc2C(=O)c2c1cc(S(=O)(=O)O)c(O)c2O [ALIZARIN RED]
IC50 [6]: 2300 nM

Compound: COc1c(NS(=O)(=O)Cc2ccccc2)cc2oc3cccc(OC)c3c(=O)c2c1O
IC50 [1]: > 20 µM | inhibition [5]: < 10%

Compound: COc1c(NS(=O)(=O)c2cccc(C#N)c2)cc2oc3cccc(OC)c3c(=O)c2c1O
IC50 [1]: > 20 µM | inhibition [5]: < 10%

Compound: COc1c(NS(=O)(=O)c2ccc(Cl)cc2)cc2oc3cccc(OC)c3c(=O)c2c1O
IC50 [1]: > 20 µM | inhibition [5]: < 10%

Compound: COc1c(NS(=O)(=O)c2ccc(N3CCCC3)cc2)cc2oc3cccc(OC)c3c(=O)c2c1O
IC50 [1]: > 20 µM | inhibition [5]: < 10%

The remaining molecules from weak to strong by IC50 [1], led by results:

IC50 [1]: 5.8 µM | IC50 (PANC-1): 116 µM | IC50 (NCI-H1299): 13.9 µM | inhibition (Homo sapiens [2]): 12% | inhibition (Homo sapiens [3]): 12% | IC50 (MCF7): 20.5 µM | inhibition [4]: 12%
Compound: O=c1c2c(O)cccc2oc2cc(NS(=O)(=O)c3cccc(OC(F)(F)F)c3)c(O)c(O)c12

IC50 [1]: 5.5 µM | IC50 (PANC-1): > 200 µM | IC50 (NCI-H1299): 21.9 µM | inhibition (Homo sapiens [2]): 1% | inhibition (Homo sapiens [3]): 1% | IC50 (MCF7): 20.8 µM | inhibition [4]: 1%
Compound: O=c1c2c(O)cccc2oc2cc(NS(=O)(=O)c3ccc(F)cc3)c(O)c(O)c12

IC50 [1]: 4.2 µM | IC50 (PANC-1): > 200 µM | IC50 (NCI-H1299): > 40 µM | inhibition (Homo sapiens [2]): 10% | inhibition (Homo sapiens [3]): 10% | IC50 (MCF7): 40.1 µM | inhibition [4]: 10%
Compound: N#Cc1ccc(S(=O)(=O)Nc2cc3oc4cccc(O)c4c(=O)c3c(O)c2O)cc1

IC50 [1]: 3.6 µM | IC50 (PANC-1): 91.4 µM | IC50 (NCI-H1299): 10.2 µM | inhibition (Homo sapiens [2]): 15% | inhibition (Homo sapiens [3]): 15% | IC50 (MCF7): 15.5 µM | inhibition [4]: 15%
Compound: O=c1c2c(O)cccc2oc2cc(NS(=O)(=O)c3ccc(Cl)cc3)c(O)c(O)c12

IC50 [1]: 3.5 µM | IC50 (PANC-1): 58.5 µM | IC50 (NCI-H1299): 10.3 µM | inhibition (Homo sapiens [2]): -1% | inhibition (Homo sapiens [3]): -1% | IC50 (MCF7): 30.2 µM | inhibition [4]: -1%
Compound: O=c1c2c(O)cccc2oc2cc(NS(=O)(=O)c3ccc(C(F)(F)F)cc3)c(O)c(O)c12

IC50 [1]: 2.6 µM | IC50 (PANC-1): > 200 µM | IC50 (NCI-H1299): 10.7 µM | inhibition (Homo sapiens [2]): 1% | inhibition (Homo sapiens [3]): 1% | IC50 (MCF7): 13.4 µM | inhibition [4]: 1%
Compound: CC(C)(C)c1ccc(S(=O)(=O)Nc2cc3oc4cccc(O)c4c(=O)c3c(O)c2O)cc1

IC50 [1]: 2.1 µM | IC50 (PANC-1): > 200 µM | IC50 (NCI-H1299): 53 µM | inhibition (Homo sapiens [2]): 13% | inhibition (Homo sapiens [3]): 13% | IC50 (MCF7): 18.4 µM | inhibition [4]: 13%
Compound: N#Cc1cccc(S(=O)(=O)Nc2cc3oc4cccc(O)c4c(=O)c3c(O)c2O)c1

IC50 [1]: 1.9 µM | IC50 (PANC-1): 34.5 µM | IC50 (NCI-H1299): 24.3 µM | inhibition (Homo sapiens [2]): 11% | inhibition (Homo sapiens [3]): 11% | IC50 (MCF7): 13.5 µM | inhibition [4]: 11%
Compound: O=c1c2c(O)cccc2oc2cc(NS(=O)(=O)c3ccc(I)cc3)c(O)c(O)c12

IC50 [1]: 1.9 µM | IC50 (PANC-1): > 200 µM | IC50 (NCI-H1299): 62.9 µM | inhibition (Homo sapiens [2]): 12% | inhibition (Homo sapiens [3]): 12% | IC50 (MCF7): > 200 µM | inhibition [4]: 12%
Compound: O=c1c2c(O)cccc2oc2cc(NS(=O)(=O)Cc3ccccc3)c(O)c(O)c12

IC50 [1]: 1.7 µM | IC50 (PANC-1): 101 µM | IC50 (NCI-H1299): 23.2 µM | inhibition (Homo sapiens [2]): 7% | inhibition (Homo sapiens [3]): 7% | IC50 (MCF7): 27.3 µM | inhibition [4]: 7%
Compound: O=c1c2c(O)cccc2oc2cc(NS(=O)(=O)c3cccc4ccccc34)c(O)c(O)c12

IC50 [1]: 1.6 µM | IC50 (PANC-1): > 200 µM | IC50 (NCI-H1299): 22.6 µM | inhibition (Homo sapiens [2]): 9% | inhibition (Homo sapiens [3]): 9% | IC50 (MCF7): 43.3 µM | inhibition [4]: 9%
Compound: O=c1c2c(O)cccc2oc2cc(NS(=O)(=O)c3ccc4ccccc4c3)c(O)c(O)c12

IC50 [1]: 1.2 µM | IC50 (PANC-1): > 200 µM | IC50 (NCI-H1299): 12.9 µM | inhibition (Homo sapiens [2]): 8% | inhibition (Homo sapiens [3]): 8% | IC50 (MCF7): 44.9 µM | inhibition [4]: 8%
Compound: O=c1c2c(O)cccc2oc2cc(NS(=O)(=O)c3ccc(-c4ccccc4)cc3)c(O)c(O)c12

IC50 [1]: 1 µM | IC50 (PANC-1): > 200 µM | IC50 (NCI-H1299): 8.1 µM | inhibition (Homo sapiens [2]): 5% | inhibition (Homo sapiens [3]): 5% | IC50 (MCF7): 47.6 µM | inhibition [4]: 5%
Compound: O=c1c2c(O)cccc2oc2cc(NS(=O)(=O)c3ccc(N4CCCCC4)cc3)c(O)c(O)c12

IC50 [1]: 0.5 µM | IC50 (PANC-1): 35.3 µM | IC50 (NCI-H1299): 10.7 µM | inhibition (Homo sapiens [2]): 9% | inhibition (Homo sapiens [3]): 9% | IC50 (MCF7): 26.6 µM | Activity [7]: Dose-dependent effect | inhibition [4]: 9%
Compound: O=c1c2c(O)cccc2oc2cc(NS(=O)(=O)c3ccc(C4CCCCC4)cc3)c(O)c(O)c12
